# Assay results: ChEMBL document CHEMBL1151437, “Activity of a potent hepatitis C virus polymerase inhibitor in the chimpanzee model” (Antimicrob Agents Chemother, 2007)
# What was measured:
# Hepatitis C virus [1] = assay: Antiviral activity against HCV 1a H77 infected in chimpanzee assessed as reduction in viral load at 30 mg/kg, po BID for 14 days measured on day 2 postdosing; format: functional, Hepacivirus hominis, genotype 1a H77
# Method in brief: (§1)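 One chimpanzee infected with genotype 1a and one with genotype 1b were dosed orally with 30 mg/kg BID for 14 days. Serum viral load was measured by TaqMan quantitative RT-PCR. A pretreatment serum sample (day 0) served as the baseline.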
# [2] = AUC in dog at 5 mg/kg, po; format: ADME, organism-based, Canis lupus familiaris; set-up: dose 5 mg/kg, route oral; conditions: plasma
# Method in brief: (§2)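 Rats, dogs and monkeys received one oral 5 mg/kg dose in polyethylene glycol 400. Serum was sampled at 0.3, 0.5, 1, 2, 4, 6, 9, 12 and 24 h. Plasma drug was extracted by acetonitrile protein precipitation with internal standard and quantified by LC-MS against spiked standards (peak-area ratio, linear regression). Limit of quantitation was about 20 ng/ml.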
# Hepatitis C virus [3] = assay: Drug resistance, ratio of EC50 for HCV 1a H77 with NS5B polymerase Y448C mutation to EC50 for wild type HCV 1a H77 infected in chimpanzee measured on day 28; format: functional, Hepacivirus hominis, genotype 1a H77
# [4] = Tmax in rat at 5 mg/kg, po; format: ADME, organism-based; set-up: dose 5 mg/kg, route oral; conditions: in vivo; method in brief: as §2
# Hepatitis C virus [5] = assay: Antiviral activity against HCV 1b strain N after 4 days by RT-PCR in presence of 40% human serum; format: functional, organism-based, Hepacivirus hominis; conditions: genotype 1b strain N, 96 h
# Method in brief: (§3)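 They were exposed for 4 days to half-log inhibitor dilutions in medium with 5% FBS plus 40% human serum, to assess protein binding. Replicon RNA copy number was then measured by TaqMan real-time RT-PCR on extracted total RNA.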
# Hepatitis C virus [6] = assay: Ratio of EC50 for HCV 1b strain N in presence of 40% human serum to EC50 for HCV 1b strain N in absence of human serum; format: functional, Hepacivirus hominis, genotype 1b strain N
# Method in brief: (§4)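 Cells carrying the subgenomic replicon (genotype 1b strain N, or chimeric 1a H77/1b Con1) were maintained in DMEM with 10% FBS and 400 µg/ml G418. The next day they were given medium with 5% FBS and half-log inhibitor dilutions, with or without 40% human serum, for 4 days. Replicon RNA copy number was measured by TaqMan RT-PCR.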
# [7] = Tmax in dog at 5 mg/kg, po; format: ADME, organism-based, Canis lupus familiaris; set-up: dose 5 mg/kg, route oral; conditions: in vivo; method in brief: as §2
# Hepatitis C virus [8] = assay: Antiviral activity against HCV 1b strain N after 4 days by RT-PCR; format: functional, organism-based, Hepacivirus hominis; conditions: genotype 1b strain N, 96 h
# Method in brief: (§5)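 Subgenomic replicon cells (genotype 1b strain N, or chimeric 1a H77/1b Con1) grown in DMEM with 10% FBS and 400 µg/ml G418. Next day, the medium was switched to 5% FBS with inhibitor in half-log dilutions. After 4 days, total RNA was extracted and replicon RNA copies were counted by TaqMan real-time RT-PCR. Potency came from the fall in copy number.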
# Hepatitis C virus [9] = assay: Antiviral activity against HCV 1a H77 with NS5B polymerase G554D mutation infected in chimpanzee measured on day 5; format: functional, organism-based, Hepacivirus hominis; conditions: genotype 1a H77, 120 h
# Hepatitis C virus [10] = assay: Antiviral activity against HCV 1a H77 with NS5B polymerase Y448C mutation infected in chimpanzee measured on day 28; format: functional, organism-based, Hepacivirus hominis; conditions: genotype 1a H77, 672 h
# Hepatitis C virus [11] = assay: Antiviral activity against HCV 1b strain N with NS5B polymerase C316Y mutation infected in chimpanzee measured on day 28; format: functional, organism-based, Hepacivirus hominis; conditions: genotype 1b strain N, 672 h
# [12] = Inhibition of HCV 1a H77 NS5B polymerase by [3H]UTP incorporation assay; set-up: species or system Hepatitis C virus (isolate H77)
# Hepatitis C virus [13] = assay: Antiviral activity against wild type HCV 1b strain N infected in chimpanzee; format: functional, organism-based, Hepacivirus hominis; conditions: genotype 1b strain N
# Hepatitis C virus [14] = assay: Drug resistance, ratio of EC50 for HCV 1b strain N with NS5B polymerase C316Y mutation to EC50 for wild type HCV 1b strain N infected in chimpanzee measured on day 11; format: functional, Hepacivirus hominis, genotype 1b strain N
# Hepatitis C virus [15] = assay: Inhibition of HCV 1b strain N NS5B polymerase by [3H]UTP incorporation assay; set-up: species or system Hepatitis C virus subtype 1b
# Hepatitis C virus [16] = assay: Ratio of EC50 for HCV 1a H77 in presence of 40% human serum to EC50 for HCV 1a H77 in absence of human serum; format: functional, Hepacivirus hominis, genotype 1a H77; method in brief: as §4
# Hepatitis C virus [17] = assay: Drug resistance, ratio of EC50 for HCV 1a H77 with NS5B polymerase G554D mutation to EC50 for wild type HCV 1a H77 infected in chimpanzee measured on day 2; format: functional, Hepacivirus hominis, genotype 1a H77
# [18] = Half life in dog at 5 mg/kg, po; format: ADME, organism-based, Canis lupus familiaris; set-up: dose 5 mg/kg, route oral; conditions: in vivo; method in brief: as §2
# Hepatitis C virus [19] = assay: Antiviral activity against HCV 1b strain N with NS5B polymerase C316Y mutation infected in chimpanzee measured on day 5; format: functional, organism-based, Hepacivirus hominis; conditions: genotype 1b strain N, 120 h
# [20] = AUC in monkey at 5 mg/kg, po; format: ADME, organism-based, Macaca mulatta; set-up: dose 5 mg/kg, route oral; conditions: rhesus monkey, plasma; method in brief: as §2
# [21] = Cmax in rat at 5 mg/kg, po; format: ADME, organism-based; set-up: dose 5 mg/kg, route oral; conditions: in vivo; method in brief: as §2
# Hepatitis C virus [22] = assay: Antiviral activity against HCV 1b strain N with NS5B polymerase C316Y mutation infected in chimpanzee measured on day 2; format: functional, organism-based, Hepacivirus hominis; conditions: genotype 1b strain N, 48 h
# [23] = Cmax in HCV 1b strain N infected chimpanzee at 30 mg/kg, po BID for 14 days measured after 2 hrs of postdose; format: ADME, organism-based, Pan troglodytes; set-up: dose 30 mg/kg, route oral; conditions: in vivo
# Hepatitis C virus [24] = assay: Antiviral activity against HCV 1a H77 with NS5B polymerase G554D mutation infected in chimpanzee measured on day 2; format: functional, organism-based, Hepacivirus hominis; conditions: genotype 1a H77, 48 h
# Hepatitis C virus [25] = assay: Antiviral activity against HCV 1a H77 after 4 days by RT-PCR; format: functional, organism-based, Hepacivirus hominis; conditions: genotype 1a H77, 96 h; method in brief: as §5
# [26] = AUC in rat at 5 mg/kg, po; format: ADME, organism-based; set-up: dose 5 mg/kg, route oral; conditions: plasma; method in brief: as §2
# Hepatitis C virus [27] = assay: Drug resistance, ratio of EC50 for HCV 1b strain N with NS5B polymerase C316Y mutation to EC50 for wild type HCV 1b strain N infected in chimpanzee measured on day 5; format: functional, Hepacivirus hominis, genotype 1b strain N
# [28] = Half life in rat at 5 mg/kg, po; format: ADME, organism-based; set-up: dose 5 mg/kg, route oral; conditions: in vivo; method in brief: as §2
# [29] = Half life in monkey at 5 mg/kg, po; format: ADME, organism-based, Macaca mulatta; set-up: dose 5 mg/kg, route oral; conditions: rhesus monkey, in vivo; method in brief: as §2
# [30] = Tmax in monkey at 5 mg/kg, po; format: ADME, organism-based, Macaca mulatta; set-up: dose 5 mg/kg, route oral; conditions: rhesus monkey, in vivo; method in brief: as §2
# Hepatitis C virus [31] = assay: Drug resistance, ratio of EC50 for HCV 1b strain N with NS5B polymerase C316Y mutation to EC50 for wild type HCV 1b strain N infected in chimpanzee measured on day 2; format: functional, Hepacivirus hominis, genotype 1b strain N
# Hepatitis C virus [32] = assay: Antiviral activity against HCV 1b strain N with NS5B polymerase C316Y mutation infected in chimpanzee measured on day 11; format: functional, organism-based, Hepacivirus hominis; conditions: genotype 1b strain N, 264 h
# Hepatitis C virus [33] = assay: Drug resistance, ratio of EC50 for HCV 1a H77 with NS5B polymerase G554D mutation to EC50 for wild type HCV 1a H77 infected in chimpanzee measured on day 16; format: functional, Hepacivirus hominis, genotype 1a H77
# [34] = Cmax in monkey at 5 mg/kg, po; format: ADME, organism-based, Macaca mulatta; set-up: dose 5 mg/kg, route oral; conditions: rhesus monkey, in vivo; method in brief: as §2
# Hepatitis C virus [35] = assay: Antiviral activity against HCV 1b strain N infected in chimpanzee assessed as reduction in viral load at 30 mg/kg, po BID for 14 days measured on day 2 postdosing; format: functional, Hepacivirus hominis, genotype 1b strain N; method in brief: as §1
# Hepatitis C virus [36] = assay: Drug resistance, ratio of EC50 for HCV 1a H77 with NS5B polymerase G554D mutation to EC50 for wild type HCV 1a H77 infected in chimpanzee measured on day 5; format: functional, Hepacivirus hominis, genotype 1a H77
# Hepatitis C virus [37] = assay: Antiviral activity against HCV 1a H77 after 4 days by RT-PCR in presence of 40% human serum; format: functional, organism-based, Hepacivirus hominis; conditions: genotype 1a H77, 96 h; method in brief: as §3
# [38] = Cmax in HCV 1a H77 infected chimpanzee at 30 mg/kg, po BID for 14 days measured after 2 hrs of postdose; format: ADME, organism-based, Pan troglodytes; set-up: dose 30 mg/kg, route oral; conditions: in vivo
# Method in brief: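 Chimpanzees were dosed orally at 30 mg/kg BID for 14 days. Plasma drug was measured by LC-MS. For the genotype 1a animal, the value is the mean of three samples taken 2 h after the a.m. dose on days 2, 3 and 4.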
# [39] = Oral bioavailability in monkey at 5 mg/kg; format: ADME, organism-based, Macaca mulatta; conditions: rhesus monkey, in vivo
# [40] = Cmax in dog at 5 mg/kg, po; format: ADME, organism-based, Canis lupus familiaris; set-up: dose 5 mg/kg, route oral; conditions: in vivo; method in brief: as §2
# [41] = Oral bioavailability in rat at 5 mg/kg; format: ADME, organism-based; conditions: in vivo
# Hepatitis C virus [42] = assay: Drug resistance, ratio of EC50 for HCV 1b strain N with NS5B polymerase C316Y mutation to EC50 for wild type HCV 1b strain N infected in chimpanzee measured on day 28; format: functional, Hepacivirus hominis, genotype 1b strain N
# Hepatitis C virus [43] = assay: Antiviral activity against HCV 1a H77 with NS5B polymerase G554D mutation infected in chimpanzee measured on day 16; format: functional, organism-based, Hepacivirus hominis; conditions: genotype 1a H77, 384 h
# [44] = Oral bioavailability in dog at 5 mg/kg; format: ADME, organism-based, Canis lupus familiaris; conditions: in vivo
smiles,measurement,setting,value
CC(C)CC[C@@]1(C)C(=O)C(C2=NS(=O)(=O)c3cc(NS(C)(=O)=O)ccc3N2)=C(O)c2ccccc21,log10cfu,Hepatitis C virus [1],1.4 /ml
same,AUC,[2],10500 ng·h/mL
same,fold change (FC),Hepatitis C virus [3],2.3
same,Tmax,[4],4.2 h
same,EC50,Hepatitis C virus [5],42 nM
same,fold change (FC),Hepatitis C virus [6],15
same,Tmax,[7],0.4 h
same,EC50,Hepatitis C virus [8],3 nM
same,EC50,Hepatitis C virus [9],4.5 nM
same,EC50,Hepatitis C virus [10],8.2 nM
same,EC50,Hepatitis C virus [11],350 nM
same,IC50,[12],1.25 nM
same,EC50,Hepatitis C virus [13],0.9 nM
same,fold change (FC),Hepatitis C virus [14],2000
same,IC50,Hepatitis C virus [15],0.33 nM
same,fold change (FC),Hepatitis C virus [16],13
same,fold change (FC),Hepatitis C virus [17],2.2
same,half-life,[18],10.7 h
same,EC50,Hepatitis C virus [19],1200 nM
same,AUC,[20],1500 ng·h/mL
same,Cmax,[21],310 ng/mL
same,EC50,Hepatitis C virus [22],25 nM
same,Cmax,[23],8590 ng/mL
same,EC50,Hepatitis C virus [24],7.7 nM
same,EC50,Hepatitis C virus [25],11 nM
same,AUC,[26],3300 ng·h/mL
same,fold change (FC),Hepatitis C virus [27],1330
same,half-life,[28],7.6 h
same,half-life,[29],1.9 h
same,Tmax,[30],2.7 h
same,fold change (FC),Hepatitis C virus [31],28
same,EC50,Hepatitis C virus [32],1800 nM
same,fold change (FC),Hepatitis C virus [33],3.9
same,Cmax,[34],520 ng/mL
same,log10cfu,Hepatitis C virus [35],2.5 /ml
same,fold change (FC),Hepatitis C virus [36],1.3
same,EC50,Hepatitis C virus [37],143 nM
same,Cmax,[38],5490 ng/mL
same,bioavailability,[39],15.2%
same,Cmax,[40],1940 ng/mL
same,bioavailability,[41],62.7%
same,fold change (FC),Hepatitis C virus [42],389
same,EC50,Hepatitis C virus [43],13.8 nM
same,bioavailability,[44],89.3%
COc1ccc2c(O[C@@H]3C[C@H]4C(=O)N[C@]5(C(=O)O)C[C@H]5/C=C\CCCCC[C@H](NC(=O)OC5CCCC5)C(=O)N4C3)cc(-c3csc(NC(C)C)n3)nc2c1 [CILUPREVIR],fold change (FC),Hepatitis C virus [3],1.1
same,EC50,Hepatitis C virus [9],3.1 nM
same,EC50,Hepatitis C virus [10],3.3 nM
same,EC50,Hepatitis C virus [11],1.3 nM
same,EC50,Hepatitis C virus [13],1.4 nM
same,fold change (FC),Hepatitis C virus [14],0.8
same,fold change (FC),Hepatitis C virus [17],0.9
same,EC50,Hepatitis C virus [19],1.3 nM
same,EC50,Hepatitis C virus [22],1.3 nM
same,EC50,Hepatitis C virus [24],2.7 nM
same,fold change (FC),Hepatitis C virus [27],1.1
same,fold change (FC),Hepatitis C virus [31],1
same,EC50,Hepatitis C virus [32],1.1 nM
same,fold change (FC),Hepatitis C virus [33],0.9
same,fold change (FC),Hepatitis C virus [36],1
same,fold change (FC),Hepatitis C virus [42],1
same,EC50,Hepatitis C virus [43],2.8 nM
